OX1R antag-1 – blocks the human orexin 1 receptor; CHO/OX1R cells, Fluo-8 calcium fluorescence, orexin A; 330,000 tested, 0.43% active; inhibition, % at 5 µM; O43613;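 active = inhibition above its plate's threshold, mean inhibition of all tested compounds on the plate plus 3 SD, cut at about 37% in these data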;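 note: 0% = orexin A challenge wells and 100% = SB-334867-A antagonist wells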
TRPML3 ag – human mucolipin-3 channel agonism | Q8TDD5 | HEK293 TRPML3-YFP, Fluo-8 calcium fluorescence; 100% = the carbachol control signal | activation, % at 3 µM | 220,000 tested, 0.29% active | AID 1448;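 active = activation above its plate's cutoff, the mean activation of the plate's test wells plus 3 SD, cut at about 12% in these data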;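 note: 0% = DMSO only wells and 100% = carbachol wells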
Target sequence (Q8TDD5 whole entry, looked up): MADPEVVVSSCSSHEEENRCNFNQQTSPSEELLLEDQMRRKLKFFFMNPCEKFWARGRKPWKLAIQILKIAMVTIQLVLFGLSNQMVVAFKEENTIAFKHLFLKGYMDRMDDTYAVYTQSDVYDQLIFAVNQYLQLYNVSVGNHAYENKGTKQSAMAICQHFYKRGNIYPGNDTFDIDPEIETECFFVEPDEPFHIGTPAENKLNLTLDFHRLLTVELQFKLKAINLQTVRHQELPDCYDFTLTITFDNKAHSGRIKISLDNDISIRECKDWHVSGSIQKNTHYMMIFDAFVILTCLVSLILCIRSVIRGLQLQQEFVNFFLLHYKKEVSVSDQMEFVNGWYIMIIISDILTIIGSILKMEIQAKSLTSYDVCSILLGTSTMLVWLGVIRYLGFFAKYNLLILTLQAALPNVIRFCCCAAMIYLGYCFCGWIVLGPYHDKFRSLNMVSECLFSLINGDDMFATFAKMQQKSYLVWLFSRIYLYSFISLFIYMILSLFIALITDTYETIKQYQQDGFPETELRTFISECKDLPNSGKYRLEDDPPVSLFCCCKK
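Test system: HEK293 cells stably carrying human TRPML3-YFP; Doses: single dose, 3 µM final nominal compound, 0.3% DMSO final; Schedule: dye loading 1 h 37 °C then 30 min ambient, 125 s read; Technique: Fluo-8 calcium fluorescence; Benchmarks: high control carbachol 87 µM, low control DMSO.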
CHO parental Ca – counter-screen: ATP calcium response change in parental CHO cells; parental CHO-K1, ATP-induced calcium, Fluo-8 fluorescence; inhibition, % at 5.6 µM; 330,000 tested, 0.63% active; AID 463079;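 active = inhibition above that plate's mean sample inhibition plus 3 SD, cut at about 26% in these data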;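 note: 0% = ATP-challenged DMSO wells and 100% = DMSO wells without ATP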
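Material: parental CHO cells / Compound: single nominal dose of 5.6 µM per compound / Signal: Fluo-8 fluorescence / Replicates: singlicate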
OX1R antag-2 – blocks the human orexin 1 receptor; OX1R-expressing cells, FRET antagonist read-out; inhibition, % at 6.6 µM; 330,000 tested, 1.8% active; in the data active = inhibition mostly above about 38%, no sharp cut-off; inactive = mostly below about 40%;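 note: 0% = agonist challenge alone and 100% = reference antagonist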
zfTRPN1 agonist – agonists of zebrafish TRPN1 channel; 220,000 tested, 0.18% active; AID 1424; activation, % at 3 µM; HEK293 zebrafish TRPN1-YFP, Fluo-8 calcium fluorescence; 100% = response to 87 µM carbachol;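 active = activation above its plate's cutoff, the mean activation of test wells on that plate plus 3 SD, cut at about 19% in these data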;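 note: 0% = DMSO alone and 100% = 87 µM carbachol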
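System: zebrafish TRPN1-YFP in HEK293 cells / Dosing: 3 µM single point / Timing: dye loading 1 h at 37 °C, then 30 min room temperature / Signal: Fluo-8 calcium fluorescence, excitation 470-495 nm, emission 515-575 nm / Read-out basis: percent activation from peak over basal fluorescence ratio, control-normalized / Control set: high carbachol 87 µM, low DMSO alone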
OX1R HTRF conf – OX1R (human) antagonism, HTRF confirmed. shares compounds with OX1R antag-2. OX1R-expressing cells, HTRF antagonist assay. inhibition, % at 6.6 µM. 1,800 tested, 49% active; in the data active = inhibition above about 55%;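 note: CHO cells expressing OX1R stimulated with orexin A at about EC80; 0% = agonist challenge alone and 100% = reference antagonist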
CHO-K1 HTRF cnt – counter-screen: parental CHO-K1 HTRF response; shares compounds with OX1R antag-2; parental CHO-K1 cells, HTRF counterscreen; inhibition, % at 6.6 µM; 1,800 tested, 48% active; AID 493232; in the data active = inhibition above about 17%;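 note: 0% = agonist challenge with vehicle and 100% = vehicle alone without agonist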
Numbers without * were called inactive; / = no result shown. Only some compounds are listed: those with a hit (about 2.5% of all), similar ones and a draw of the others.

SMILES | OX1R antag-1 | TRPML3 ag | CHO parental Ca | OX1R antag-2 | zfTRPN1 agonist | OX1R HTRF conf | CHO-K1 HTRF cnt
Cc1ccc(NC(=O)c2ccc(NCCCN3CCOCC3)c([N+](=O)[O-])c2)cc1Cl | -0.6 | 0.6 | -21.0 | 21.5 | 0.8 | / | /
COc1ccc([C@@H]2[C@@H]3C(=O)N(C(C)(C)C)C(=O)[C@@H]3[C@]3(C)C(=O)N(c4ccc(C(F)(F)F)cc4)C(=O)N23)cc1 | -20.6 | / | -19.4 | 3.7 | / | / | /
O=C(Nc1ccc2nccnc2c1)c1cnccn1 | -2.9 | 0.9 | -10.5 | 132.3* | 0.7 | 42.1 | 70.1*
Cc1nc2[nH]onc2c2nccc(=O)c12 | -20.6 | -0.1 | -3.6 | 120.5* | -1.0 | 32.0 | 38.3*
COc1ccccc1CNC(=O)CCS(=O)(=O)c1cccc2nonc12 | -31.4 | 0.9 | -8.5 | 82.6* | 1.3 | 30.8 | 31.7*
Cc1nc2ccc(NC(=O)c3ccc(Cl)c(NC(=O)c4cccs4)c3)cc2s1 | -16.2 | 0.3 | -12.2 | 81.5* | 0.6 | 37.9 | 7.6
O=C(Nc1ccc2nsnc2c1)N1CCCCCC1 | -2.8 | -0.3 | -7.8 | 87.2* | -0.1 | 35.2 | 27.4*
O=C(Nc1c[nH]c(=O)[nH]c1=O)c1ccc([N+](=O)[O-])cc1 | -5.6 | 1.1 | -5.2 | 137.7* | 1.9 | 49.1 | 71.7*
Cc1nnc(SCC(=O)NCC(=O)Nc2ccc(F)c(F)c2F)n1Cc1ccccc1 | -17.4 | 0.2 | -16.1 | 1.2 | -0.1 | / | /
CC1CCN(C(=O)CN(C)S(=O)(=O)c2cccc3nsnc23)CC1 | -24.5 | 0.1 | -11.8 | 82.7* | -0.3 | 29.9 | 35.9*
CC(=O)NCCNC(=O)c1ccc2c(c1)S(=O)(=O)c1ccccc1C2=O | -32.4 | / | -10.7 | 86.1* | / | 54.3 | 85.3*
C=CCNC(=O)c1ccc2c(c1)S(=O)(=O)c1ccccc1C2=O | -23.1 | / | -11.6 | 125.6* | / | 58.3* | 57.9*
Cc1ccc(NC(=O)CSc2ccc(-c3ccccn3)nn2)cc1F | -6.2 | / | -17.4 | 26.1 | / | / | /
COc1ccccc1OCCNC(=O)c1cc(C2CC2)nc2c1cnn2C(C)C | -26.2 | / | -21.0 | 9.6 | / | / | /
CCOC(=O)N/N=C(/C)c1ccc([N+](=O)[O-])o1 | 8.2 | -0.1 | -1.1 | 93.1* | -0.2 | 52.4 | 77.3*
C/[N+]([O-])=C1\Cc2ccccc2C1=O | -15.5 | 0.9 | -12.2 | 104.7* | 1.1 | 52.5 | 62.7*
Cc1ccc(C(=O)N/C(=C/c2ccc(-c3cccc([N+](=O)[O-])c3)o2)C(=O)NC(C)(C)C)cc1 | 2.7 | -0.6 | -19.7 | 84.8* | -2.1 | 69.4* | 13.6
COc1ccc(N(C)C(=O)CCS(=O)(=O)c2cccc3nonc23)cc1 | -30.2 | 1.1 | -13.9 | 116.6* | -1.1 | 46.2 | 48.7*
CCc1cc[n+](C2=C([O-])c3ccccc3C(=O)/C2=N\S(=O)(=O)c2cccs2)cc1 | -17.4 | 0.1 | -12.4 | 148.7* | 0.7 | 55.7* | 80.4*
COc1ccc(NC(=O)Nc2ccc3c(c2)N(C)C(=O)CS3)cc1OC | -6.2 | 0.3 | 11.4 | 21.3 | 0.5 | / | /
COc1ccc(Br)c(C(=O)N2CCN(S(=O)(=O)c3cccs3)CC2)c1 | -16.6 | 0.4 | -5.5 | 136.0* | 0.8 | 17.6 | 3.6
O=C(CNCCc1ccccc1)N1CCc2ccccc2C1 | -15.0 | -0.3 | -26.7 | 19.6 | -1.7 | / | /
COc1ccccc1C(=O)NCC(=O)NCCC(c1ccccc1)c1ccccc1 | -10.6 | / | -17.5 | 7.0 | / | / | /
Cc1ccccc1NCN1C(=O)C2CCC(C)(C1=O)C2(C)C (stereo not given) | -8.9 | 0.9 | -9.8 | 16.9 | 0.7 | / | /
CCOC(=O)c1c(C)[nH]c(C(=O)OCC(=O)Nc2sccc2C(N)=O)c1C | 17.1 | / | 22.2 | 99.2* | / | 63.9* | 12.4
SMILES | OX1R antag-1 | TRPML3 ag | CHO parental Ca | OX1R antag-2 | zfTRPN1 agonist | OX1R HTRF conf | CHO-K1 HTRF cnt
CCCCCCCC(=O)Nc1ccc(C(=O)N/N=C/c2cccc([N+](=O)[O-])c2)cc1 | -12.7 | 0.7 | 2.2 | 10.0 | 1.2 | / | /
NC(=O)[C@@H]1CCCCNc2c(F)cc([N+](=O)[O-])cc2C(=O)N[C@@H](CC(=O)O)C(=O)N[C@@H](CCC(=O)O)C(=O)N1 | -14.1 | 1.2 | 10.6 | 109.6* | -0.1 | 33.8 | 33.4*
COCCNC(=O)C1(C(F)(F)F)CC(CCCO)CCCO1 (stereo not given) | 8.0 | / | -18.6 | 31.7 | / | / | /
CCOc1ccc(/C=C2\SC(=S)N(NS(=O)(=O)c3ccccc3)C2=O)cc1OC | -5.5 | 1.2 | 1.7 | 78.1* | -0.4 | 43.0 | 24.2*
Cc1cc(=O)[nH]c(N/N=C/c2c(C)oc3ccccc23)n1 | -9.0 | 0.6 | -12.8 | 76.9* | -0.6 | 84.9* | 5.5
O=C(Nc1cccc2ccccc12)c1ccc(Br)o1 | / | -0.5 | / | / | -0.6 | / | /
CCOCC(=O)N1CCN(c2ccc([N+](=O)[O-])cc2)CC1 | -21.2 | 1.1 | 11.9 | 82.6* | 2.1 | 32.9 | 29.1*
CCOC(=O)Cn1c(COc2ccccc2OC)[n+](C)c2ccccc21 | -17.6 | / | -8.2 | 6.1 | / | / | /
CN(C)CCCNc1ccc(S(N)(=O)=O)cc1[N+](=O)[O-] | 1.7 | 0.6 | -4.0 | 121.5* | 0.0 | 39.3 | 55.5*
O=C(Nc1cccc2ccccc12)c1ccccc1NS(=O)(=O)c1cccc2cccnc12 | 14.7 | 0.7 | -16.6 | 64.9 | -1.5 | / | /
O=C(c1cc(Br)c(Br)s1)N1CCN(c2ccccn2)CC1 | -26.0 | / | -11.6 | 24.1 | / | / | /
O=C(c1ccccc1)C1CCN(C(=O)c2ccco2)CC1 | 5.4 | / | 9.3 | 6.1 | / | / | /
CC(NC(=O)C1CCCN1S(=O)(=O)c1ccccc1)c1ccccc1 (stereo not given) | -22.3 | / | -12.1 | 15.2 | / | / | /
CCOC(=O)N1CCC(NC(=O)C(NS(=O)(=O)c2cccc3nsnc23)c2ccccc2)CC1 (stereo not given) | -27.1 | 0.1 | -14.7 | 91.2* | 0.2 | 34.5 | 13.3
CCNC(=S)N(Cc1ccco1)Cc1cc2cc(OCC)ccc2[nH]c1=O | -19.8 | -0.9 | -22.3 | 33.7 | -2.1 | / | /
Cc1ccc2c(c1)N(C(=O)CCC(=O)NCCCN1CCC(Cc3ccccc3)CC1)CCO2 | -24.7 | / | -2.6 | 7.3 | / | / | /
O=C(COC(=O)CCc1ccccc1)NNC(=O)c1ccccc1 | -10.8 | / | -9.6 | 5.9 | / | / | /
COn1c2c(c3c4no[n+]([O-])c4ccc31)CCCC2 | -20.5 | 0.4 | -11.2 | 30.8 | -0.8 | / | /
O=C(COc1ccc2c(c1)OCO2)Nc1nccs1 | -12.0 | / | -17.4 | 15.9 | / | / | /
Fc1ccc(Nc2nc(NCc3ccco3)c3ccccc3n2)cc1 | 16.9 | 5.8 | 9.2 | 3.9 | 4.0 | / | /
CCOC(=O)C(=O)NCC(c1cccs1)S(=O)(=O)c1ccc(F)cc1 (stereo not given) | -13.6 | / | 9.2 | 3.2 | / | / | /

Screening data (PubChem BioAssay)
